From ChEMBL document CHEMBL1149792, “Synthesis and adenosine receptor binding studies of some novel triazolothienopyrimidines” (Eur J Med Chem, 2008) come the findings set out here.

The target of experiment [1] is T1, Adenosine receptor A1 (Rattus norvegicus) (UniProt P25099).
T1 sequence (whole entry): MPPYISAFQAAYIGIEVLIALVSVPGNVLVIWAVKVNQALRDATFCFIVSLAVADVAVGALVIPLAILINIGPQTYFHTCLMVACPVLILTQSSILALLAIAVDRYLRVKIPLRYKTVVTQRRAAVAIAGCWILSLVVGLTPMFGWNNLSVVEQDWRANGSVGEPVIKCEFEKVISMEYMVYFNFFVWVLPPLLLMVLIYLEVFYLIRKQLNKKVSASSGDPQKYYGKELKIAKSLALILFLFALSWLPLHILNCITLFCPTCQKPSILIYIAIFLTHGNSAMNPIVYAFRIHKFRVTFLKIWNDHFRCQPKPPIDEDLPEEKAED
The experiment is described as follows: Inhibition of rat adenosine A1 receptor at 1 uM. In outline:
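Single-concentration screen measured as percent inhibition of [3H]CCPA (0.5 nM) binding to rat cortical membranes, run at room temperature for 90 min with 2.5% DMSO final. Nonspecific binding was defined with 2-chloroadenosine. Separation was by GF/B filtration, with scintillation counting of bound radioactivity.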

The next experiment concerns the target T2, Adenosine receptor A1 (Rattus norvegicus, UniProt P25099).
T2 sequence (P25099 whole entry): T1 sequence (whole entry)
Description: Displacement of [3H]CCPA from rat adenosine A1 receptor. In short, it runs like this:
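Rat brain cortical membranes (from frozen rat brains) were incubated with [3H]CCPA at 0.5 nM at room temperature for 90 min. Compounds were added from DMSO stocks, giving 2.5% DMSO final. 2-Chloroadenosine defined nonspecific binding. Bound radioactivity was separated by GF/B filtration and counted by scintillation. Compounds giving over 20% inhibition in the single-concentration screen were tested at six concentrations to derive Ki.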
(In a radioligand displacement assay an active substance lowers the binding of a labelled ligand.)

For the compound `S=c1[nH]nc2c3c4c(sc3nc(-c3ccncc3)n12)CCCC4`, in experiment [1], the inhibition (as a rule, the relative decrease from the control value, in per cent) stood at 0%. `O=C(c1ccccc1)c1nc2sc3c(c2c2n[nH]c(=S)n12)CCCC3` showed an inhibition in experiment [1] of 0%. The compound `CCc1nc2sc3c(c2c2n[nH]c(=S)n12)CCCC3` returned an inhibition in experiment [1] of 56%. The Ki (usually a dissociation constant, usually derived from enzyme kinetics or from competition with a known ligand) at Adenosine receptor A1 is 1.17 µM. Compound `Cc1sc2nc(C(=O)c3ccccc3)n3c(=S)[nH]nc3c2c1C` had an inhibition in experiment [1] of 0%. As for `Cc1sc2nc(C)n3c(=S)[nH]nc3c2c1C`, the inhibition in experiment [1] amounted to 4%. In experiment [1], `CCCc1nc2sc3c(c2c2n[nH]c(=S)n12)CCCC3` yielded an inhibition of 0%. Regarding `Cc1nc2sc3c(c2c2n[nH]c(=S)n12)CCCC3`, the inhibition in experiment [1] came out at 26%. On Adenosine receptor A1, the Ki is 4.4 µM. As to `CCCc1nc2sc(C)c(C)c2c2n[nH]c(=S)n12`, in experiment [1], the inhibition came out at 13%. Turning to `Cc1sc2nc(-c3ccccc3)n3c(=S)[nH]nc3c2c1C`, the inhibition in experiment [1] turned out to be 0%.

For `CCc1nc2sc(C)c(C)c2c2n[nH]c(=S)n12`, the inhibition in experiment [1] stood at 21%. For the same compound, at Adenosine receptor A1, the affinity corresponds to a Ki of 2.1 µM. In experiment [1], `S=c1[nH]nc2c3c4c(sc3nc(-c3ccccc3)n12)CCCC4` returned an inhibition of 0%.
